Source: PubChem BioAssay AID2560 (University of Pittsburgh Molecular Library Screening Center, 2010)
Some of the results follow. Unmarked numbers belong to inactive results.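 Rule for the calls: active = inhibition of at least 50% in both of the two screening runs; inconclusive = at least 50% in one run, below 50% in the other; inactive = inhibition below 50% in both runs.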

Tested on: hexokinase 1 (Trypanosoma brucei)
Experiment: TbHK1 inhibitor retest, confirmation, biochemical, DPI cherry-picked primary actives (AID 2560);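 note: 0% and 100% set by the maximum and minimum signal control wells on each plate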
Details: recombinant TbHK1, G6PDH-coupled NADH A340 absorbance; at 10 µM; stronger effect = higher value
Summary of the method: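 System: Trypanosoma brucei hexokinase 1 enzyme with G6PDH coupling enzyme; Medium: Mg2+, NAD+ and G6PDH coupling mix; Reagent: substrates glucose 0.5 mM and ATP 0.35 mM; Doses: single compound dose of 10 µM final; Incubation: enzyme reaction 2 h at room temperature; Signal: A340 NADH absorbance, EDTA-quenched; Repeats: duplicate measurements per compound.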

**Q.** With `COC(=O)C1CCN(CC(N)=O)CC1` as the compound, how does the inhibition read?
**A.** 5.76%

**Q.** With `CC1(C)CC(=O)C=C(NCCCNC2CCCCC2)C1` as the compound, how does the inhibition read?
**A.** 2.17%

**Q.** With `COc1cccc(/C=N/Nc2ncc(C(F)(F)F)cc2Cl)c1O` as the compound, how does the inhibition read?
**A.** -10.9%

**Q.** How did the inhibition turn out when `O=C(CN1C(=O)C2C3C=CC(C3)C2C1=O)NCCc1ccccc1Cl` (centres undefined) was run?
**A.** -0.0219%
